Assay outcomes from PubChem BioAssay.
Calb FLC: C. albicans growth inhibition with fluconazole, primary screen, CaCi-2 strain, Alamar Blue fluorescence | C. albicans CaCi-2 (fluconazole-resistant clinical isolate) + fluconazole, 48 h | growth inhibition, % (test concentration not listed) | 300,000 tested, 0.57% active;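 active = growth inhibition above about 58% in most replicates, limit read from the data, passing the limit was not always enough; inconclusive = exactly half the replicates above a set limit; inactive = most replicates below a set limit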;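 note: all wells also contain fluconazole at 8 µg/ml as a sub-toxic cotreatment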
Mdm2-MdmX inh: inhibitors of human Mdm2-MdmX association, primary screen, cell-based, luminescence, split luciferase, SaOS-2, uHTS | inhibition, % at 8 µM | 330,000 tested, 3% active | SaOS-2 split-luciferase Mdm2/MdmX complementation | Protein Mdm4 (Homo sapiens) + E3 ubiquitin-protein ligase Mdm2 (Homo sapiens), …;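 active = inhibition of at least 50% at 8 µM in the primary screen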
Target sequence (O15151 whole entry, looked up): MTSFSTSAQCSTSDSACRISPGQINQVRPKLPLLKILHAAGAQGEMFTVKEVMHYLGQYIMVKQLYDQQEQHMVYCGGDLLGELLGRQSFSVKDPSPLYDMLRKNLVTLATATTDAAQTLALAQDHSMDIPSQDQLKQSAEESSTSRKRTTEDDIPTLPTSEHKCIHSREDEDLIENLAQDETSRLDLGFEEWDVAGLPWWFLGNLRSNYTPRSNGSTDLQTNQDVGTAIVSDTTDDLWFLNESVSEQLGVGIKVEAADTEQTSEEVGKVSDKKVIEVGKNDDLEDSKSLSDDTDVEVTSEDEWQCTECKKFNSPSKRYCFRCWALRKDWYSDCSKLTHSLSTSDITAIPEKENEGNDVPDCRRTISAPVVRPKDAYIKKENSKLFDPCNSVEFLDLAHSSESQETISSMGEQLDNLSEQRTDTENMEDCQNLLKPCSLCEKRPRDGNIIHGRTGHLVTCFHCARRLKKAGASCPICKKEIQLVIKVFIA
Target sequence (Q00987 whole entry, looked up): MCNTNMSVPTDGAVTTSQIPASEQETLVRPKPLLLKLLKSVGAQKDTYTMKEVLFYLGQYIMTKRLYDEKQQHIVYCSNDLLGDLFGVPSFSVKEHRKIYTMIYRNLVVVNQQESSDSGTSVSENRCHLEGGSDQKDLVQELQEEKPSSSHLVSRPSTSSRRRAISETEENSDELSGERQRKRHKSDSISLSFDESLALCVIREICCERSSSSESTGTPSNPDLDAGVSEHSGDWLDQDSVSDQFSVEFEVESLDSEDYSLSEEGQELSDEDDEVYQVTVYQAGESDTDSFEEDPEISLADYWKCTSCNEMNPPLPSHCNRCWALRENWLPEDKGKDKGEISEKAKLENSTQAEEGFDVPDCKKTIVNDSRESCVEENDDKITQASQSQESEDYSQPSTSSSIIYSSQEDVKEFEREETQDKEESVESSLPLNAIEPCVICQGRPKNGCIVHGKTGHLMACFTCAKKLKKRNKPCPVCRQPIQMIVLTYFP
Beta apoptosis: inhibitors of cytokine-induced beta cell apoptosis, primary screen, luminescence; 300,000 tested, 0.8% active; AID 435005, 2010; protection from apoptosis, % (no concentration beside the values); INS-1E cytokine-induced death, ATP luminescence, 48 h; percent of positive-control rescue, neutral wells zero;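 active = Every replicate reaches about 75%, or at least half do and their mean reaches it too, limit read from the data; inconclusive = At least half of replicates reach the limit but their mean does not; inactive = Under half of replicates reach the limit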;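 note: higher means more ATP so stronger rescue from cytokine killing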
T cruzi inh: inhibitors of intracellular T. cruzi growth, primary screen, luminescence, NIH3T3 host cells; T. cruzi beta-gal in NIH3T3, 90 h; inhibition, % (concentration not given with the values); 300,000 tested, 1.4% active; AID 1885, 2009;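 active = mean inhibition across valid replicates above about 55%, limit read from the data; inconclusive = mean below that limit but half or more replicates reach it; inactive = mean below it, under half of replicates reach it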;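 note: signal also drops with host cell toxicity which is not excluded here; higher percent means less beta-gal luminescence so fewer parasites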
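Test system: β-gal T. cruzi (Tulahuen C4) inside NIH/3T3 cells / Quantity: 5,000 cells/well / Measured by: luminescence from GalScreen with 0.05% NP40, read after 60 min / Medium: DMEM plus 2% FBS / Measure: parasite load inhibition, % / Reagent: Tulahuen C4 trypomastigotes, 5000/well / Schedule: co-culture of at least 90 h after 3 h attachment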
NLRP3 yeast inh: NALP3 inflammasome inhibitors in reconstituted yeast, primary screen, luminescence, uHTS | inhibition, % at 10 µM | 330,000 tested, 0.39% active | Yeast reconstituted NLRP3/ASC/caspase-1, beta-gal luminescence, 24 h;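 active = inhibition of 50% or more; inactive = inhibition below 50%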
CSC inhib: cancer stem cell viability inhibitors, primary screen, luminescence. 300,000 tested, 1.1% active. cancer stem cell-like cells viability. inhibition, % at 7.5 µM; in the data active = inhibition above about 75%; inconclusive = no clear call, values can overlap the other calls; tested in HMLE shEcad cells
Mdm2-MdmX conf: Mdm2-MdmX complex disruptors, retested hits, confirmation, luminescence, single concentration. Mdm2-MdmX binding, luminescent assay. shares compounds with Mdm2-MdmX inh. 10,000 tested, 55% active. inhibition, % at 8 µM. AID 489028, 2010; in the data active = inhibition above about 40%
Full FLuc ctr: full-length luciferase signal inhibition, confirmation, counter-screen for Mdm2/MdmX interaction inhibitor project, cell-based, single concentration, SaOS-2; SaOS-2 full-length luciferase counterscreen, luminescence; 6,200 tested, 77% active; inhibition, % at 8 µM; shares compounds with Mdm2-MdmX inh;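 active = mean inhibition at 8 µM reaching about 37%, which flags the compound as non-specific, limit read from the data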;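 note: p53-null SaOS-2 cells with luciferase driven by a doxycycline-inducible promoter; compound on cells about two nights before reading with doxycycline added after day one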
Numbers stand for hits. Only some compounds are listed: those with a hit (about 5.3% of all), similar ones and a draw of the others.

What do the screens show for `CN(C(=O)OC(C)(C)C)c1ccc(-c2nc3ccccc3s2)cc1`?
Calb FLC: inactive; Mdm2-MdmX inh: 88; Beta apoptosis: inactive; T cruzi inh: inactive; NLRP3 yeast inh: inactive; CSC inhib: inactive; Mdm2-MdmX conf: 90; Full FLuc ctr: inactive

How did CN(C)CCCN(C(=O)c1ccc(S(=O)(=O)N(C)C)cc1)c1nc2cc3c(cc2s1)OCO3 do in these assays?
Calb FLC: inactive; Mdm2-MdmX inh: inactive; Beta apoptosis: inactive; T cruzi inh: inactive; NLRP3 yeast inh: inactive; CSC inhib: inactive

How did Cc1ccc(CCc2nnc(SCC(=O)Nc3cc(Cl)ccc3Cl)n2-c2ccccc2)o1 do in these assays?
Calb FLC: inactive; Mdm2-MdmX inh: inactive; Beta apoptosis: inactive; T cruzi inh: inactive; NLRP3 yeast inh: inactive; CSC inhib: inactive

How did O=C(COc1ccc([N+](=O)[O-])cc1)NNC(=O)c1cccnc1 do in these assays?
Calb FLC: inactive; Mdm2-MdmX inh: inactive; Beta apoptosis: inactive; T cruzi inh: inactive; NLRP3 yeast inh: inactive; CSC inhib: inactive

Results for O=P(c1ccccc1)(c1ccccc1)c1nc(-c2ccccc2)oc1NCc1ccccc1 ?
Calb FLC: inactive; Mdm2-MdmX inh: 60.4; Beta apoptosis: inactive; T cruzi inh: inactive; NLRP3 yeast inh: inactive; CSC inhib: inactive; Mdm2-MdmX conf: inactive

What do the screens show for `Cc1ccc(C(=O)NCCN2C3=NC[C@H](Cc4ccc(O)cc4)N3C[C@H]2Cc2ccc(O)cc2)cc1Br`?
Calb FLC: inactive; Mdm2-MdmX inh: inactive; Beta apoptosis: inactive; T cruzi inh: inactive; NLRP3 yeast inh: inactive; CSC inhib: inactive

Results for CCOC(=O)c1sc(NC(=O)c2cc(-c3ccccc3)nc3ccccc23)c(C#N)c1C ?
Calb FLC: inactive; Mdm2-MdmX inh: 94; Beta apoptosis: inactive; NLRP3 yeast inh: inactive; CSC inhib: inactive; Mdm2-MdmX conf: 91; Full FLuc ctr: 47

Results for O=C(Nc1ccc2c(c1)CCCN2C(=O)c1cccs1)c1ccccc1 ?
Calb FLC: inactive; Mdm2-MdmX inh: inactive; Beta apoptosis: inactive; T cruzi inh: inactive; NLRP3 yeast inh: inactive; CSC inhib: inactive

How did Cc1onc(-c2c(Cl)cccc2Cl)c1NC(=O)NNc1ccccc1 do in these assays?
Calb FLC: inactive; Mdm2-MdmX inh: inactive; Beta apoptosis: inactive; T cruzi inh: inactive; NLRP3 yeast inh: inactive; CSC inhib: inactive

What do the screens show for `O=[N+]([O-])c1cnc(Sc2ccncn2)s1`?
Calb FLC: inactive; Mdm2-MdmX inh: 97.3; Beta apoptosis: 108.8; T cruzi inh: inactive; NLRP3 yeast inh: inactive; CSC inhib: 106.9; Mdm2-MdmX conf: 99.7; Full FLuc ctr: 52.1

Results for CC1CCC(C(C)C)C(OCC(O)CNC(C)c2ccccc2)C1 (centres undefined) ?
Calb FLC: inactive; Mdm2-MdmX inh: 60; Beta apoptosis: inactive; T cruzi inh: inactive; NLRP3 yeast inh: inactive; CSC inhib: inactive; Mdm2-MdmX conf: 46; Full FLuc ctr: 70

Results for O=Nc1c(O)n(Cc2c(Cl)cccc2Cl)c2ccccc12 ?
Calb FLC: inactive; Mdm2-MdmX inh: 52; Beta apoptosis: inactive; T cruzi inh: inactive; NLRP3 yeast inh: inactive; CSC inhib: inactive; Mdm2-MdmX conf: inactive

Results for CCCc1ccc(NC(=O)C2CCN(c3cnccn3)CC2)cc1 ?
Calb FLC: inactive; Mdm2-MdmX inh: inactive; T cruzi inh: inactive; NLRP3 yeast inh: inactive

What do the screens show for `CCOC(=O)N1CCN(S(=O)(=O)c2ccc(C(=O)Nc3sc4c(c3C(N)=O)CCN(CC)C4)cc2)CC1`?
Calb FLC: inactive; Mdm2-MdmX inh: 79.4; T cruzi inh: inactive; NLRP3 yeast inh: inactive; CSC inhib: inactive; Mdm2-MdmX conf: inactive

Results for CCN(CCn1cccn1)C(=O)C1CCC(=O)N(CCc2cccc(F)c2)C1 (centres undefined) ?
Calb FLC: inactive; Mdm2-MdmX inh: inactive; Beta apoptosis: inactive; T cruzi inh: inactive; NLRP3 yeast inh: inactive; CSC inhib: inactive
